TbHK1 inh = blocks Trypanosoma brucei hexokinase 1 activity; recombinant TbHK1, G6PDH-coupled NADH A340; inhibition, % at 10 µM; 220,000 compounds, 0.11% hits; AID 1430;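 active = inhibition of 50% or more in the single-dose primary screen; inactive = inhibition below 50%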
Runt-CBFb FRET = inhibitors of human RUNX1 Runt domain binding to CBFb; inhibition, % at 20 µM; Cerulean-Runt/Venus-CBFb FRET ratio 530/480, 1 h; Q01196+Q13951; 220,000 compounds, 0.46% hits; AID 1496;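 active = inhibition over about 50% at 20 µM in the single-dose screen, limit read from the data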;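 also: 0% = DMSO wells and 100% = excess unlabeled CBFb competitor control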
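test system = Cerulean-tagged RUNX1 Runt domain (FRET donor) fusion protein | reagent = Venus-CBFb binding partner, 100 nM | incubation = protein complex preformed 1 h, compound exposure 1 h, room temperature, dark | detection = FRET fluorescence | read-out basis = loss of energy transfer signal | controls = 5 µM unlabeled CBFb as full-inhibition high control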
p97 ATPase inh = human p97 ATPase inhibition. P55072. recombinant p97 ATPase, Kinase-Glo ATP luminescence, 3 h. inhibition, % at 8 µM. 220,000 compounds, 0.42% hits; in the data active = inhibition above about 15%;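 also: 0% = DMSO vehicle and 100% = wells lacking enzyme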
Target sequence (P55072 whole entry, looked up): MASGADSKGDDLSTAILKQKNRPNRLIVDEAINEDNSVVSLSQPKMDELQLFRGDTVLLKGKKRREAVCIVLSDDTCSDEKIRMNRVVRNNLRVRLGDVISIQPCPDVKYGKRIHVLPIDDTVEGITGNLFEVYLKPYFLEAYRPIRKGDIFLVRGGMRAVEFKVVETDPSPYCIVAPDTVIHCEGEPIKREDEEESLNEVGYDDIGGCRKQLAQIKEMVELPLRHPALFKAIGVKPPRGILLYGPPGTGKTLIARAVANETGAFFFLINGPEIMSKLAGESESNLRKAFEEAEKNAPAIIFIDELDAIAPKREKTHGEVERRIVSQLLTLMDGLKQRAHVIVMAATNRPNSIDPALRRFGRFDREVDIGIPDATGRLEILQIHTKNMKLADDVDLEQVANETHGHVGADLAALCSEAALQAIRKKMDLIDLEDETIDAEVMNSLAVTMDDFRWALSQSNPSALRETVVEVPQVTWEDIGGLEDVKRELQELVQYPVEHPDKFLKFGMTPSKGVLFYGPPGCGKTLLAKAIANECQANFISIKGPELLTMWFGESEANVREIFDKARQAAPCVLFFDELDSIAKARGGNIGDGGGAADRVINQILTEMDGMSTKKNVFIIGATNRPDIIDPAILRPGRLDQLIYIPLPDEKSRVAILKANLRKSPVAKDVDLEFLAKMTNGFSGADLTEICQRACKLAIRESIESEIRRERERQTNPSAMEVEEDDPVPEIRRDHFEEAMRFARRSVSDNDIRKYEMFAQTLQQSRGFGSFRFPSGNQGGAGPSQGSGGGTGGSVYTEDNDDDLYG
Hck Nef HTS = blocks Nef-activated human Hck kinase | P08631 | Recombinant Hck-YEEI plus Nef, Z-Lyte FRET kinase assay | inhibition, % at 20 µM | 220,000 compounds, 0.68% hits | AID 463187;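 active = Hck-Nef kinase inhibition above about 50%, limit read from the data; inactive = inhibition below that limit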;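 also: 0% = DMSO with Hck plus Nef and 100% = Hck alone without Nef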
RanGTP-Imp inh = inhibitors of RanGTP-importin-beta interaction, primary screen, biochemical, FRET, CFP-Ran, YFP-importin-beta, homogeneous | cell-free CFP-Ran/YFP-importin-beta FRET ratio | inhibition, % (no concentration beside the values) | 300,000 compounds, 1.1% hits;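 active = more than half of the replicate wells show a fall in the fluorescence ratio signal beyond about 16%, limit read from the data, passing the limit was not always enough; inconclusive = exactly half of the replicate wells pass the set limit; inactive = fewer than half of replicates pass the limit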;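 also: 0% = DMSO wells and 100% = Ran loaded with GDP instead of GTP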
Runt-SMMHC FRET = inhibitors of human RUNX1 Runt domain binding to CBFb-SMMHC; 220,000 compounds, 0.74% hits; AID 1434; Cerulean-Runt/Venus-CBFb-SMMHC FRET ratio 530/480, 1 h; inhibition, % at 20 µM;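 active = mean inhibition across duplicate retests at 20 µM reaching about 50%, limit read from the data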;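 also: 0% = DMSO wells and 100% = wells with excess untagged CBFb-SMMHC; inhibitors lower the FRET ratio by blocking Runt binding to CBFb-SMMHC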
RUNX1 CBFb TR = disrupts human RUNX1 Runt domain binding to CBFb; inhibition, % at 20 µM; shares compounds with Runt-CBFb FRET; 480 compounds, 20% hits; TR-FRET RUNX1 Runt domain-CBFb binding; AID 1502; in the data active = inhibition above about 40%
YIC counter = counter-screen for RanGTP-importin-beta inhibitors: YIC FRET probe | 1,000 compounds, 40% hits | shares compounds with RanGTP-Imp inh | AID 435026 | Purified YIC probe, intramolecular FRET ratio YFP/CFP | IC50, µM;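 active = fitted half-maximal inhibitory concentration no more than tenfold above the top dose tested; inconclusive = flat fit with 30 to 70% activity, or poor fit; inactive = half-maximal concentration beyond tenfold above the top dose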
Hck Nef conf = confirmation of Hck-Nef kinase inhibitors; calls only at 10 µM; 1,300 compounds, 28% hits; shares compounds with Hck Nef HTS; Recombinant Hck-YEEI:Nef, Z-Lyte FRET kinase assay;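 active = average inhibition of at least 50%, with Z-scores no higher than 3 in both the phospho-tyrosine peptide and fluorescence counterscreens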
* = called active by the depositor; i = inactive; ? = inconclusive; nt = not tested or not shown; + = active, no number. This is a sample that favours compounds with a hit; in the whole collection about 2.1% have one here.

SMILES	TbHK1 inh	Runt-CBFb FRET	p97 ATPase inh	Hck Nef HTS	RanGTP-Imp inh	Runt-SMMHC FRET	RUNX1 CBFb TR	others
COc1cc2ccccc2cc1C(=O)Nc1nccs1	nt	nt	nt	nt	-1.5	nt	nt
CCOC(=O)c1c(NC(=O)CSc2ncccn2)sc2c1CC(C)(C)NC2(C)C	nt	nt	nt	nt	0.4	nt	nt
CCC1CCCCN1C(=O)CSc1nc(N)c(NC(=O)c2ccco2)c(=O)[nH]1 (configuration not stated)	0.4	63.1*	-1.5	-4.2	2.4	-12.0	-8.8
CN(C(=O)COC(=O)c1ccc2c(c1)OCCO2)c1ccccc1	0.0	-0.8	-3.1	4.7	-1.1	-1.9	nt
Cc1nc2[nH]c(=O)c3c(n2n1)NC1=C(C(=O)CC(C)(C)C1)C3c1ccc(F)cc1 (configuration not stated)	-19.7	80.5*	-11.2	1.3	35.1*	100.4*	-5.7	YIC counter=4.07*
Cc1ccc(Cn2c(=N)c(C(=O)NC3CCCC3)cc3c(=O)n4ccccc4nc32)cc1	nt	nt	nt	nt	-0.7	nt	nt
Cc1ccc(N2CC(c3nc4ccccc4n3C)CC2=O)cc1 (configuration not stated)	-8.0	0.3	4.8	10.2	4.3	0.1	nt
Cc1cc(=O)oc2c(CN3CCCCC3)c(O)c(Cl)cc12	-22.2	62.1*	-5.5	124.8*	8.8	134.5*	-6.2
O=C1NC(=S)S/C1=C1\Sc2ccccc2N1CCCS(=O)(=O)O	0.3	88.1*	-5.2	2.3	26.6*	122.7*	26.6	YIC counter=14.9*
c1cc2c(cc1-c1csc(NNC3=NCCCCC3)n1)OCCO2	-5.7	60.3*	4.1	34.7	-2.0	70.9*	35.1
CC(C)S(=O)(=O)C1=NSC2=NC(=O)/C(=C\c3ccc(-c4cccc(C(=O)O)c4)o3)C(=N)N21	-7.9	59.6*	12.7	30.0	nt	65.5	21.2
N#Cc1c(Cl)nsc1NCCN1CCOCC1	nt	nt	nt	nt	-4.3	nt	nt
CC1CC/C(=N/Nc2ccccc2)C(=O)N1 (configuration not stated)	-38.4	50.8*	-4.4	-1.0	-3.3	0.7	14.2
Cc1ccc(/C=c2\sc3nc(-c4ccco4)nn3c2=O)o1	-3.6	53.2*	5.7	12.7	12.4	28.6	88.5*
C=CCNC(=O)c1cc(Cl)ccc1[N+](=O)[O-]	-2.7	-1.7	2.0	1.0	6.0	3.2	nt
NS(=O)(=O)c1ccc(NC(=S)NCc2ccccc2)cc1	8.1	51.5*	-5.5	2.7	5.3	28.1	6.0
O=C(c1ccc(F)cc1)N1CCN(c2ccc([N+](=O)[O-])cc2-n2cccc2)CC1	-11.8	8.0	-3.0	-3.2	-1.0	-0.7	nt
Cc1occc1-c1nnc(SCC(=O)c2ccc(Cl)cc2)n1C	-7.6	7.5	2.1	0.6	3.1	4.4	nt
CCOc1ccc(N2CC(C(=O)Nc3nnc(Cc4ccc(OC)cc4)s3)CC2=O)cc1 (configuration not stated)	nt	nt	nt	nt	0.7	nt	nt
Cc1[nH]c(=O)[nH]c(=O)c1S(=O)(=O)Nc1ccc(F)c([N+](=O)[O-])c1	nt	nt	nt	nt	3.6	nt	nt
CC(C)n1c(=O)n(CC(=O)NCC2CCCO2)c(=O)c2c3c(sc21)COC(C)(C)C3 (configuration not stated)	nt	nt	nt	nt	-1.4	nt	nt
COc1cc(C2C3=C(CC(C)(C)CC3=O)Nc3c2c(=O)[nH]c(=O)n3Cc2ccccc2)ccc1O (configuration not stated)	-3.5	76.0*	3.3	4.0	?	115.3*	5.9
CCOC(=O)CSCc1c(C#N)c2ccccc2n1C	-5.7	0.3	-5.4	-1.1	nt	-1.3	nt
COc1ccc2cc(-c3nc4ccccc4n3C)c(=O)oc2c1	-33.2	59.5*	1.1	1.5	43.6*	127.1*	24.3	YIC counter=11*
COc1cccc(-c2cc(C(F)(F)F)c(C#N)c(=O)[nH]2)c1	-14.4	4.8	0.2	41.7	-3.2	16.2	nt
SMILES	TbHK1 inh	Runt-CBFb FRET	p97 ATPase inh	Hck Nef HTS	RanGTP-Imp inh	Runt-SMMHC FRET	RUNX1 CBFb TR	others
O=C(COc1ccccc1)NNc1c2ccccc2nc2ccccc12	0.9	58.0*	6.2	1.1	5.2	80.6*	-1.0
COc1ccc(NC(=O)C2CCCN(CCCc3ccccc3)C2)cc1OCC(C)C (configuration not stated)	nt	nt	nt	nt	3.6	nt	nt
c1ccc(C2CC(c3cccs3)=NN2c2ccccc2)cc1 (configuration not stated)	-7.3	51.0*	0.1	-23.6	12.5	83.7*	39.1
CCNC(=O)C1CC(=O)N(CCCc2ccccc2)C(=Nc2ccccc2)S1 (configuration not stated)	0.8	1.4	-3.8	-4.7	-4.2	-0.6	nt
O=C(O)c1cccc(S(=O)(=O)Nc2ccc3oc(=O)sc3c2)c1	6.8	64.8*	3.4	-0.7	-0.2	67.8*	20.9
O=C(Cn1nnc2ccccc2c1=O)N[C@H](C(=O)O)c1ccccc1	-8.8	0.4	7.7	18.1	-0.5	0.2	nt
CCCn1c(=N)c(C(=O)NCc2ccc3c(c2)OCO3)cc2c(=O)n3cccc(C)c3nc21	-8.6	71.0*	-2.1	6.4	40.2*	99.3*	-23.6	YIC counter=14.6*
O=C(O)CN1C(=O)/C(=C/c2ccc(SCc3ccccc3)o2)SC1=S	0.5	70.5*	2.3	73.5*	nt	31.5	3.6	Hck Nef conf=i
Cc1ccc(C2=Nc3ccccc3SC(c3cccc([N+](=O)[O-])c3)C2)cc1 (configuration not stated)	-10.9	52.3*	7.6	4.4	-0.9	-5.7	28.3
CC(C)C[C@@H](CSc1ccccc1)N1CCN(CC(C)C)CCC1=O	nt	nt	nt	nt	5.8	nt	nt
COc1ccc(C(=O)c2cc3ccc(O)cc3oc2=O)cc1	-13.5	88.0*	-6.2	31.0	48.0*	88.2*	17.4	YIC counter=15.2*
CN1C(=O)[C@H]2[C@@H](/C=C/c3ccccc3)N3C(=O)CN(Cc4ccc(-c5ccccc5)cc4)C(=O)[C@@]3(Cc3ccccc3)[C@H]2C1=O	nt	nt	nt	nt	-0.9	nt	nt
Cc1ccc2nc(N3CCN(C(=O)c4cccs4)CC3)c(C#N)cc2c1	-0.8	56.4*	1.1	3.8	18.5*	123.7*	-29.6	YIC counter=16*
Cc1c(O)ccc2c3c(c(=O)oc12)CCC(C)C3 (configuration not stated)	-13.0	66.1*	1.1	28.1	37.2*	118.0*	19.7	YIC counter=14*
CCCC1C(C#N)=C(N)Oc2cc(C)n(C)c(=O)c21 (configuration not stated)	3.9	94.9*	1.1	5.0	18.0*	96.9*	63.0*	YIC counter=>50
CCCn1c(=S)[nH]c2cc(C(=O)N3CCN(C4CCCCC4)CC3)ccc2c1=O	nt	nt	nt	nt	0.3	nt	nt
CCc1nn(CC(=O)N2CCN(c3ccc(F)cc3)CC2)c(=O)c2cc3occc3n12	nt	nt	nt	nt	1.7	nt	nt

Assay outcomes: PubChem, several laboratories
